According to ChEMBL document CHEMBL4257448, “Deciphering the origins of molecular toxicity of combretastatin A4 and its glycoconjugates: interactions with major drug transporters and their safety profiles in vitro and in vivo” (Medchemcomm, 2017):
pIC50: −log10 of the molar value. In brackets after ≈: the same amount, converted by molar mass. Activity calls are given as the source filed them. The calls are words filed in the database; no cut-off is given here.

Legend:
[1] = Aqueous solubility of the compound after 1 hrs by HPLC-UV method; format: physicochemical; conditions: deionized water
Summary of the method: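 Shaken in tubes at 25 °C for 1 h, protected from light, then filtered through 0.2 μm filters; filtrate diluted in deionized water and quantified by reversed-phase HPLC-UV (C18 column, room temperature, methanol/water 70:30 v/v, 1.0 mL min−1).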

DU-145 = assay: Cytotoxicity against human DU145 cells assessed as reduction in cell viability up to 20 uM after 24 hrs by MTT assay; format: functional, cell-based
Summary of the method: (§1)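 Cells were grown as adherent monolayers at 37 °C in 5% CO2: SKOV3 in advanced DMEM, DU145 and MB231 in RPMI-1640 with glutamine and 10% FBS. They were seeded at 2000–7500 cells/well, treated on day 1 for 24 h with drug in DMSO (final DMSO <0.1%), then given MTT at 0.83 mg mL−1 final overnight. After SDS/HCl lysis, A570 was read as percent of drug-free control; five replicate wells.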

SK-OV-3 = assay: Cytotoxicity against human SKOV3 cells assessed as reduction in cell viability up to 20 uM after 24 hrs by MTT assay; format: functional, cell-based; summary of the method: as §1
[2] = Cytotoxicity against HEK293FT cells expressing GLUT1 assessed as reduction in cell viability up to 20 uM; format: cell-based; conditions: human
[3] = biological target: T1, Solute carrier organic anion transporter family member 2B1 (Homo sapiens, UniProt O94956); assay: Inhibition of human OATP2B1 expressed in HEK293 cells assessed as DBF uptake after 5 mins by fluorescence assay; format: cell-based; conditions: for inhibition (INH): human, hek293, 5 min
T1 sequence (O94956 whole entry): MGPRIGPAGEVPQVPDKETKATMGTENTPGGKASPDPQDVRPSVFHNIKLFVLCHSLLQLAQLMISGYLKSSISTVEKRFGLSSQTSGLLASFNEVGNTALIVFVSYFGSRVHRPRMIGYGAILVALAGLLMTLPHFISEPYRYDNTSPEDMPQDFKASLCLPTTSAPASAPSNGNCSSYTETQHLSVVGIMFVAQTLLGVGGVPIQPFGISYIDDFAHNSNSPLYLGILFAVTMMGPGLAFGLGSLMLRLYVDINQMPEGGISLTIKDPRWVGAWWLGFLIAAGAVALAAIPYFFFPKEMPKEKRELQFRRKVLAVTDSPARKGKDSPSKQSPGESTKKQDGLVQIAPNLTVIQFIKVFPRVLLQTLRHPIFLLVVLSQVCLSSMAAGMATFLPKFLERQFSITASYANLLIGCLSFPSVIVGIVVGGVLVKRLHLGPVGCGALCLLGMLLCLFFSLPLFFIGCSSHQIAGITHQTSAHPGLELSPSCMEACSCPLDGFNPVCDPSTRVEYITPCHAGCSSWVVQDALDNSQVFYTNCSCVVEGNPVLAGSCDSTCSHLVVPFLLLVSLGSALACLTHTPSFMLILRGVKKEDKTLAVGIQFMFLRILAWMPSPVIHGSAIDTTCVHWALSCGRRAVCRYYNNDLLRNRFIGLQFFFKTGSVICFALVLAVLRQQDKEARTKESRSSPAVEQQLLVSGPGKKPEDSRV
Summary of the method: (§2)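 Stably transfected HEK293 cells (human OAT1, OAT3, OCT1, OCT2, OATP1B3, OATP2B1) and mock cells were assayed 16 h after seeding in HEPES uptake buffer, pH 7.2, with fluorescent probe ± compound. Incubation was 5 min for OAT1/3 and OATPs, and 10 min for OCT1/2. Reference inhibitors were probenecid (OATs), quinine (OCTs) and rifampicin (OATPs). Uptake was stopped with ice-cold PBS and cells were lysed in Tris/Triton. Fluorescence was normalised to BCA protein; triplicates, repeated 2–3 times.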

[4] = biological target: T2, Solute carrier family 22 member 1 (Homo sapiens, UniProt O15245); assay: Inhibition of human OCT1 expressed in HEK293 cells assessed as Asp+ uptake after 10 mins by fluorescence assay; format: cell-based; conditions: for inhibition (INH): human, hek293, 10 min; summary of the method: as §2
T2 sequence (O15245 whole entry): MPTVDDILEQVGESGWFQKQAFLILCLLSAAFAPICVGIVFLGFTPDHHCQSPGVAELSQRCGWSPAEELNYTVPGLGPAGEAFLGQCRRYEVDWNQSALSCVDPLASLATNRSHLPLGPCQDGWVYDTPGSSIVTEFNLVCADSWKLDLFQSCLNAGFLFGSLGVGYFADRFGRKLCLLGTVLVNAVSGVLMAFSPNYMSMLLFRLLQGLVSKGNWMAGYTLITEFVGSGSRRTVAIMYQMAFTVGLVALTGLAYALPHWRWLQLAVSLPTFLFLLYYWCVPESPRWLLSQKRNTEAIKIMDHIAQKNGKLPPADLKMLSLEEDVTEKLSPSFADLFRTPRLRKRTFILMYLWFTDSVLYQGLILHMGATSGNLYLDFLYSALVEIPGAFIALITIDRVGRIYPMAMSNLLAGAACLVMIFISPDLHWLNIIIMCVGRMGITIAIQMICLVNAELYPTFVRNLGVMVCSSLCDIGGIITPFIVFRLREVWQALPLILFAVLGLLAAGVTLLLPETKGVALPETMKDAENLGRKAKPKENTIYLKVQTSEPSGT

[5] = biological target: T3, Solute carrier family 22 member 2 (Homo sapiens, UniProt O15244); assay: Inhibition of human OCT2 expressed in HEK293 cells assessed as Asp+ uptake after 10 mins by fluorescence assay; format: cell-based; conditions: for inhibition (INH): human, hek293, 10 min; summary of the method: as §2
T3 sequence (O15244 whole entry): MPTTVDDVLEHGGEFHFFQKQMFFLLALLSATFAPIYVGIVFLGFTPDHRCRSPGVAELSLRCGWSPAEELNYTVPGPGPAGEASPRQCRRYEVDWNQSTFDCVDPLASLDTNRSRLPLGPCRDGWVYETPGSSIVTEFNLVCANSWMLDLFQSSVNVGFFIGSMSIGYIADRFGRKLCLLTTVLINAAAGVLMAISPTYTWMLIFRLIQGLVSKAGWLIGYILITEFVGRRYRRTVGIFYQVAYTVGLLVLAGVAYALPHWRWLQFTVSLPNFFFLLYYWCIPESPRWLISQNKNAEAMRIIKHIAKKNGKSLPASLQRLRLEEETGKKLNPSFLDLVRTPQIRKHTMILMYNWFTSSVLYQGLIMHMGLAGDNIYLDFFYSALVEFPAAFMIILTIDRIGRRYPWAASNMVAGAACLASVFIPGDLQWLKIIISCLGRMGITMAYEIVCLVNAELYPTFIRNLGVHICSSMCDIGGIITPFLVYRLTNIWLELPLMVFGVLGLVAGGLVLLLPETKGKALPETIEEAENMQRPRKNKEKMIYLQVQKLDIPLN

HEK293 [6] = assay: Cytotoxicity against HEK293 cells assessed as reduction in cell viability up to 200 uM after 10 mins by MTT assay; format: cell-based; conditions: human, hek293, 10 min
Summary of the method: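 HEK293-mock cells were exposed to 100 or 200 μM for 10 min. MTT was added at 0.83 mg mL−1 final and incubated overnight. Cells were lysed in 15% SDS/0.015 M HCl and absorbance was read at 570 nm. Viability is given as % of drug-free controls.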

HEK293 [7] = assay: Toxicity in HEK293 cells assessed as effect on total protein up to 200 uM after 10 mins; format: cell-based; conditions: human, hek293, 10 min
Summary of the method: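 HEK293-mock cells were exposed to 100 or 200 μM for 10 min, and total cellular protein was then measured.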

Compound | solubility at 1 h [1] [µg/mL] | Activity (DU-145) | Activity (SK-OV-3) | Activity [2] | pIC50 [3] | inhibition (INH) [3] | pIC50 [4] | inhibition (INH) [4] | pIC50 [5] | inhibition (INH) [5] | Activity (HEK293 [6]) | Activity (HEK293 [7])
COc1ccc(/C=C\c2cc(OC)c(OC)c(OC)c2)cc1O [COMBRETASTATIN A4] | 3 (≈ 9.48 µM) | Active | Active | Toxic | 4.91 | Dose-dependent effect | < 3.70 | Dose-dependent effect | 4.21 | Dose-dependent effect | Non-Toxic | Non-Toxic
COc1ccc(/C=C\c2cc(OC)c(OC)c(OC)c2)cc1O[C@@H]1O[C@H](CO)[C@@H](O)[C@H](O)[C@H]1O | 1830 (≈ 3820 µM) | Active | Active | Toxic | < 3.70 | Dose-dependent effect | < 3.70 | Dose-dependent effect | < 3.70 | Dose-dependent effect | Non-Toxic | Non-Toxic
